Results from publication PMC11164214 (International Journal of Nanomedicine, 2024).
Blank lines part the entries; values can stand above or below the molecule they belong to.

Columns and labels:
[1] = Biodistribution in mesenteric lymph nodes after oral administration; type: in vivo, mice
In short: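 Male ICR mice (20 ± 2 g), acclimatised 1 week. Single oral dose of 4 mg/kg DiR as free-dye solution or liposomes (dye at 8% w/w in lipid). Mice killed at 1, 2, 4 and 6 h; intestinal tracts and MLNs excised for ex vivo fluorescence imaging (means ± SD, n = 3). Dil formulations given orally at 4 mg/kg; MLNs examined by CLSM at 4 h.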

[2] = In vitro release assay; type: physicochemical; conditions: 37°C
In short: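 Dynamic dialysis, bag MWCO 8–14 kDa. Liposomal DHA, or DHA dispersed in 0.5% w/v carboxymethyl cellulose sodium as control. Incubated in SGF (pH 1.2) for 2 h, then SIF (pH 6.8) for 22 h, at 37 ± 0.5°C with shaking at 150 rpm. Medium sampled at 0.5–24 h and replaced with fresh medium. DHA measured by UV‒Vis after treatment in 2% NaOH:ethanol (4:1, v/v) at 60°C for 30 min; absorbance at 238 nm.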

[3] = Intestinal lymphatic transport inhibition study; type: in vivo, rats; conditions: CHX 3.0 mg/kg i.p. 1 h before, oral 10 mg/kg DHA
In short: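 Male Sprague-Dawley rats (200 ± 20 g) given cycloheximide 3.0 mg/kg i.p. to block chylomicron secretion. One hour later, oral DHA suspension or liposomal DHA at 10 mg/kg DHA equivalent. Plasma DHA quantified by validated HPLC‒MS/MS after ether extraction, with artemisinin as internal standard. Means ± SD, n = 4.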

accumulation / fluorescence signal in the MLNs (ex vivo imaging) ([1]; oral 4 mg/kg DiR): rare fluorescence signal
SMILES: CCCCCCCCCCCCCCCCCCN1/C(=C/C=C/C=C/C=C/C2=[N+](CCCCCCCCCCCCCCCCCC)c3ccccc3C2(C)C)C(C)(C)c2ccccc21.[I-] [free DiR, 1,1’-dioctadecyl-3,3,3’,3’-tetramethylindotricarbocyaine iodide]

red fluorescence signal in the MLNs (CLSM) ([1]; oral 4 mg/kg Dil, 4 h): negligible
SMILES: CCCCCCCCCCCCCCCCCCN1/C(=C/C=C/C2=[N+](CCCCCCCCCCCCCCCCCC)c3ccccc3C2(C)C)C(C)(C)c2ccccc21.[O-][Cl+3]([O-])([O-])[O-] [free Dil, 1,1’-Dioctadecyl-3,3,3’,3’-tetramethylindocarbocyanine perchlorate]

cumulative release rate of DHA at 12 h ([2]; SGF 2 h then SIF): 94.29% | DHA released during the first 2 h in SGF ([2]; SGF pH 1.2, 2 h): more than 65% | decrease of AUC0~8 of DHA in CHX pretreated rats [3]: little influence | decrease of Cmax of DHA in CHX pretreated rats [3]: little influence
SMILES: C[C@H]1[C@@H](O)O[C@@H]2O[C@@]3(C)CC[C@H]4[C@H](C)CC[C@@H]1[C@@]24OO3 [DHA, Dihydroartemisinin]
